The source of these data is ChEMBL document CHEMBL4261634, “Design and optimization of 2,3-dihydrobenzo[b][1,4]dioxine propanoic acids as novel GPR40 agonists with improved pharmacokinetic and safety profiles” (Bioorg Med Chem, 2018).

Active and inactive are the calls of the source. The calls are words filed in the database; no cut-off is given here.

Series [1] can be described thus: Elimination half life in Sprague-Dawley rat at 1 mg/kg, iv by LC-ESI-MS analysis. It is filed as ADME, organism-based. Particulars: in vivo, read-out: beta t1/2 (converted). Summed up:
(§1)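 SD rats dosed orally (3 or 10 mg/kg) or by intravenous injection (1 mg/kg). Plasma PK parameters derived per route: Cmax, AUC0-t, Tmax, t1/2 and F after oral dosing; CL, AUC0-t, MRT, t1/2 and Vdss after iv dosing. Mean ± SD from three independent experiments (n = 3).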

For series [2], the target named is T1, Cytochrome P450 2B6 (Homo sapiens, UniProt P20813).
T1 sequence (P20813 whole entry): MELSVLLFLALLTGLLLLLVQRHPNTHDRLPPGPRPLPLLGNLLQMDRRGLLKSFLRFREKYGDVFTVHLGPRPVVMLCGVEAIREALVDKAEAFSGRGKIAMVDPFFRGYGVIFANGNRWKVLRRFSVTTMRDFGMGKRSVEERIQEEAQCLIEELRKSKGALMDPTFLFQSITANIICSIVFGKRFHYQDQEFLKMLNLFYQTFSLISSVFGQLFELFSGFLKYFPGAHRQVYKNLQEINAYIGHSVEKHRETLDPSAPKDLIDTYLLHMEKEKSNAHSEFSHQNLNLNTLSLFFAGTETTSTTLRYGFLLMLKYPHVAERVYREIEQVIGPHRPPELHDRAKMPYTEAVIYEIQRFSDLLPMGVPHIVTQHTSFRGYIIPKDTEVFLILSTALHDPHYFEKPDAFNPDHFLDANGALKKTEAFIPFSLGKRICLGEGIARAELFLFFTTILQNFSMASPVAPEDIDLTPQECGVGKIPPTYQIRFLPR
Kind of series: Inhibition of CYP2B6 (unknown origin). It is filed as ADME.

Series [3] in a line: Clearance in Sprague-Dawley rat at 1 mg/kg, iv by LC-ESI-MS analysis. It counts as ADME, organism-based. Particulars: in vivo. A digest of the protocol:
as §1

Series [4] relates to Rattus norvegicus. The experiment in a line: Subacute toxicity in Sprague-Dawley rat assessed as effect on survival rate at 50 to 100 mg/kg, po administered once daily for 2 weeks. The note with it: in vivo, 336 h. It is filed as organism-based. A digest of the protocol:
(§2)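 SD rats dosed orally once daily for two weeks at 50 mg/kg and 100 mg/kg. Subacute toxicity was assessed over the dosing period from survival rate, behaviour, food intake and organ coefficients.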

Series [5] relates to Rattus norvegicus. The experiment in a line: Subacute toxicity in Sprague-Dawley rat assessed as effect on organ coefficients at 50 to 100 mg/kg, po administered once daily for 2 weeks. It is filed as organism-based. The note with it: in vivo, 336 h. A digest of the protocol:
as §2

The test system of series [6] is Rattus norvegicus. The experiment in a line: Antidiabetic activity in Sprague-Dawley rat assessed as reduction in blood glucose excursion at 10 to 20 mg/kg, po administered 60 mins prior to glucose challenge by OGTT. It is filed as functional, organism-based. A digest of the protocol: (§3)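 OGTT in SD rats: compound given orally 60 min before a 3.0 g/kg glucose challenge. Blood glucose followed over time, and AUC0-60min or AUC0-120min calculated versus vehicle group. Mean ± SD, n = 8.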

Series [7] in a line: Cmax in Sprague-Dawley rat at 10 mg/kg, po by LC-ESI-MS analysis. It is filed as ADME, organism-based. Also on record: dose 10 mg/kg, route oral. Particulars: in vivo. Summed up:
as §1

Series [8] can be described thus: Elimination half life in Sprague-Dawley rat at 3 mg/kg, po by LC-ESI-MS analysis. It is filed as ADME, organism-based. The note with it: in vivo, read-out: beta t1/2 (converted). A digest of the protocol:
as §1

A short description of series [9]: Oral bioavailability in Sprague-Dawley rat at 3 mg/kg by LC-ESI-MS analysis. It is filed as ADME, organism-based. The note with it: in vivo. A digest of the protocol:
as §1

Series [10] deals with Rattus norvegicus. The experiment in a line: Subacute toxicity in Sprague-Dawley rat assessed as effect on behavior at 50 to 100 mg/kg, po administered once daily for 2 weeks. It counts as organism-based. Particulars: in vivo, 336 h. Summed up:
as §2

Series [11] has as its target ATP-binding cassette sub-family C member 2 (Homo sapiens, UniProt Q92887). The experiment in a line: Inhibition of human MRP2.
Series [12] deals with Cytochrome P450 3A4 (Homo sapiens, UniProt P08684). Kind of series: Inhibition of CYP3A4 (unknown origin). It counts as ADME.
Sequence of Cytochrome P450 3A4 (P08684 whole entry): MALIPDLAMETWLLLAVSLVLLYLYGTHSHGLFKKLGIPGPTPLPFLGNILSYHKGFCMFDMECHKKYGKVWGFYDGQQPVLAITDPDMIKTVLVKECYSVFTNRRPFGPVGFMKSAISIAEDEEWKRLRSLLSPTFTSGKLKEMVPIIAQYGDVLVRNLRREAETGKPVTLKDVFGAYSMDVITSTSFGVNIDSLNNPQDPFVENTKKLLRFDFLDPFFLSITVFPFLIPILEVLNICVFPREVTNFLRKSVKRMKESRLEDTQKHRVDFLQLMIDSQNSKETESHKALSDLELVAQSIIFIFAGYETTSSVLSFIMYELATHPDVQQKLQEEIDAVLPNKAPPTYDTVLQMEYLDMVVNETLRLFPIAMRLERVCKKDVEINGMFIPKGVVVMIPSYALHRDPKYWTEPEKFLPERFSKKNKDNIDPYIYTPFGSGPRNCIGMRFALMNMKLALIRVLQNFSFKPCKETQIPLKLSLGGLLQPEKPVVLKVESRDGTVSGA
Series [13] has as its target T2, Free fatty acid receptor 3 (Homo sapiens) (UniProt O14843).
T2 sequence (whole entry): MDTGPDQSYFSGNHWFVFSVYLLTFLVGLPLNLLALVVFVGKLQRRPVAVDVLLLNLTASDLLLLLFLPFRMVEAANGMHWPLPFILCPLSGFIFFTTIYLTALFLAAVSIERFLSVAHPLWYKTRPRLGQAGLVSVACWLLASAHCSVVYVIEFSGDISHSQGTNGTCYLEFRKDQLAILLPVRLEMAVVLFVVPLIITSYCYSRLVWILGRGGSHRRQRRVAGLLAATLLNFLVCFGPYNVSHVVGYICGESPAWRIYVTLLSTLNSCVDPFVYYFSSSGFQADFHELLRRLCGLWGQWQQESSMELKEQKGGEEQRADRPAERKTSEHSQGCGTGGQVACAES
Kind of series: Agonist activity at GPR41 (unknown origin) up to 100 uM. It counts as functional.

Series [14] can be described thus: AUC (0 to t) in Sprague-Dawley rat at 10 mg/kg, po by LC-ESI-MS analysis. It counts as ADME, organism-based. Particulars: in vivo. A digest of the protocol:
as §1

The nature of series [15]: AUC (0 to t) in Sprague-Dawley rat at 1 mg/kg, iv by LC-ESI-MS analysis. It counts as ADME, organism-based. The note with it: in vivo. A digest of the protocol: as §1
Series [16] has as its target T3, Solute carrier organic anion transporter family member 1B3 (Homo sapiens, UniProt Q9NPD5).
T3 sequence (Q9NPD5 whole entry): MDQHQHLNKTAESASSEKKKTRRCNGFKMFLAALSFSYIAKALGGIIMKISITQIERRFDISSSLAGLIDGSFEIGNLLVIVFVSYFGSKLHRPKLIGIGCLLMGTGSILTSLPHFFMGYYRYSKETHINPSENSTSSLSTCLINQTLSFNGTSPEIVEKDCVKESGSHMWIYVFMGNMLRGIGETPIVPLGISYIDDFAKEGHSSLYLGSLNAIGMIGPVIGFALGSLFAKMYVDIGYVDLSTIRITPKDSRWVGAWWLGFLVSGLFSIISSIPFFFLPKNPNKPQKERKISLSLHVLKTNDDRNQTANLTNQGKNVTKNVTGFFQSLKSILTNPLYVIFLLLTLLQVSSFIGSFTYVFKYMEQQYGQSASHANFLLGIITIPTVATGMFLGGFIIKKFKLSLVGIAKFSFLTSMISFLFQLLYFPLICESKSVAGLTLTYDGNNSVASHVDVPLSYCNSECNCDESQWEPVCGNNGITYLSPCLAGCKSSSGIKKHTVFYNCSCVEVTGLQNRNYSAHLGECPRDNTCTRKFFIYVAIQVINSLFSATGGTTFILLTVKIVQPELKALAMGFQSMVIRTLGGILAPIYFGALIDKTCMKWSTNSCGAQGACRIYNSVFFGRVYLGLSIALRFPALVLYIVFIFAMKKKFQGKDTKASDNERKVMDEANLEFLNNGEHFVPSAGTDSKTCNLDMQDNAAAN
Kind of series: Inhibition of human OATP1B3. It is filed as ADME.

A short description of series [17]: MRT in Sprague-Dawley rat at 1 mg/kg, iv by LC-ESI-MS analysis. The note with it: in vivo. It is filed as ADME, organism-based. Summed up:
as §1

The nature of series [18]: Tmax in Sprague-Dawley rat at 3 mg/kg, po by LC-ESI-MS analysis. It counts as ADME, organism-based. The note with it: in vivo. A digest of the protocol: as §1
Series [19] has as its target Cytochrome P450 2C9 (Homo sapiens, UniProt P11712). Kind of series: Inhibition of CYP2C9 (unknown origin). It counts as ADME.
Series [20] relates to Rattus norvegicus. Kind of series: Antidiabetic activity in Sprague-Dawley rat assessed as reduction in blood glucose AUC (0 to 120 mins) at 10 to 20 mg/kg, po administered 60 mins prior to glucose challenge by OGTT. It counts as functional, organism-based. A digest of the protocol:
as §3

Series [21] is described as follows: Elimination half life in Sprague-Dawley rat at 10 mg/kg, po by LC-ESI-MS analysis. It is filed as ADME, organism-based. Particulars: in vivo, read-out: beta t1/2 (converted). Summed up:
as §1

In general, IC50 refers to the concentration that gives 50% inhibition. Higher therefore signals lower potency. In general, clearance refers to the rate of elimination divided by the concentration. Broadly, the Cmax is the maximum level reached in the sampled fluid or tissue. The term bioavailability denotes the share of a dose that reaches the circulation, judged against a reference dose that is usually intravenous. One may read the AUC(0-t) as the area under the concentration-time curve up to a stated or last time point. Usually MRT stands for a mean duration of stay, worked out from the concentration-time curve. The Tmax is the time from dosing to the highest level.

Sequence of ATP-binding cassette sub-family C member 2 (Q92887 whole entry): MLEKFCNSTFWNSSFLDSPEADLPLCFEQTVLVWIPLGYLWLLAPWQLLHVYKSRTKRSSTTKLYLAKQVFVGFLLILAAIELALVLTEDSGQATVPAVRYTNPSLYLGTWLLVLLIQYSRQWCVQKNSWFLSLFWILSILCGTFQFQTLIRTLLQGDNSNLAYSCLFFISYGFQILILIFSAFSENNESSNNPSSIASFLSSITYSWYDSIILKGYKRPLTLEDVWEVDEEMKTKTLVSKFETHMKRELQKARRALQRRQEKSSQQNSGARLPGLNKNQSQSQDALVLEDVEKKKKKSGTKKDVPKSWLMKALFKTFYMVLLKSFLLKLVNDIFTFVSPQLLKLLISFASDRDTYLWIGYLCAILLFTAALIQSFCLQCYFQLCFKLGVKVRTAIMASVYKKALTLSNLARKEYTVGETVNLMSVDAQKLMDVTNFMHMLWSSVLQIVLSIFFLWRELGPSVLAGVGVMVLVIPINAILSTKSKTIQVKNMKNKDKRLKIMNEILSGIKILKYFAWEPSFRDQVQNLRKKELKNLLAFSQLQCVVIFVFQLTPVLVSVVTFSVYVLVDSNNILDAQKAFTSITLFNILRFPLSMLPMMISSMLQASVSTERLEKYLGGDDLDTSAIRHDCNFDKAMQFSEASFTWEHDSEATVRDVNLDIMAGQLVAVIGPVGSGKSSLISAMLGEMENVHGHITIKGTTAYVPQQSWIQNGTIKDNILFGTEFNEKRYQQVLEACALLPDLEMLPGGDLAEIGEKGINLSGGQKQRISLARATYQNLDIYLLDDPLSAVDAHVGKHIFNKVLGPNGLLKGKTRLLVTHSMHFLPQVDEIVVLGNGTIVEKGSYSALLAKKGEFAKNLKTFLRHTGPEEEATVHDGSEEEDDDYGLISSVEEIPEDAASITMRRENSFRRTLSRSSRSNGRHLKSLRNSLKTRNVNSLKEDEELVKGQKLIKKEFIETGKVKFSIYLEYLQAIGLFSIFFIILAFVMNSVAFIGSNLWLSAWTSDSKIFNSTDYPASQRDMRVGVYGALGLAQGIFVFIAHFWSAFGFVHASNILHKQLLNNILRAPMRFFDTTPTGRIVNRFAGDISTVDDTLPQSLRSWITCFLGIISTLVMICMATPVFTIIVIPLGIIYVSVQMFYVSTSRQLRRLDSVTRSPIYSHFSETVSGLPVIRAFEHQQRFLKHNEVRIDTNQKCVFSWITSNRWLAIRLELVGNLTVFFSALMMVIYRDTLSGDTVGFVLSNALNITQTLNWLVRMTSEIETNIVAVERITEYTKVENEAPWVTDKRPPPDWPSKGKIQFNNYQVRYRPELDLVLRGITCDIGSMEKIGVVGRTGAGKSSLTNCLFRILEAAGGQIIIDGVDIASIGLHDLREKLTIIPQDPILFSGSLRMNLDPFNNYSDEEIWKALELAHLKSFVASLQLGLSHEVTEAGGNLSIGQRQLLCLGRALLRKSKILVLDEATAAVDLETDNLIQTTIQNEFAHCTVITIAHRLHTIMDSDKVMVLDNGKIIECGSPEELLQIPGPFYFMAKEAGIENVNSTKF
Sequence of Cytochrome P450 2C9 (P11712 whole entry): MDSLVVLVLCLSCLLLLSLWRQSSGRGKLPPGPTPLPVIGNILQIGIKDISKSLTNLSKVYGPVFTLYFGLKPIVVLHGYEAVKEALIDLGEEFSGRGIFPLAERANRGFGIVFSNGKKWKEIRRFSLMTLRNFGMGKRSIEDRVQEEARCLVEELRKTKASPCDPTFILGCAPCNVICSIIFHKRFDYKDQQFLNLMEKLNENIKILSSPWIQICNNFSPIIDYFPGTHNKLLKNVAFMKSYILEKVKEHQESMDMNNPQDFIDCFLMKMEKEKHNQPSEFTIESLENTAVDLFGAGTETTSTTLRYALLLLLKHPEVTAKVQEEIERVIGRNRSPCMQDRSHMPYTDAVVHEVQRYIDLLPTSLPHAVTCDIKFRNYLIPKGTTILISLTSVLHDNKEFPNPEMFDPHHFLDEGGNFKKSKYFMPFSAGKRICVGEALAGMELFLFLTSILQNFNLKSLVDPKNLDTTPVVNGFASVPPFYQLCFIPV

For the compound `CC#C[C@@H](CC(=O)O)c1ccc(OC[C@H]2COc3ccc(Cl)cc3O2)cc1`, the results for the half-life in series [1], in series [8] and in series [21] were 13.2 h, 16.1 h and 25.7 h, respectively. The half-maximal inhibitory concentration (IC50) in series [2] was 84.7 µM; in series [11] it was more than 100 µM; in series [12], more than 100 µM; in series [16] it was 39.5 µM; in series [19] it was 60.5 µM. The compound further gave a clearance in [3] of 0.17 mL/min/kg. For the same compound, the Activity entry in series [4], in series [5] and in series [10] was “Non-Toxic” each time. The outcome in series [6] and in series [20] was Active. The compound further gave a Cmax in series [7] of 47800 ng/mL. This compound showed a bioavailability in [9] of 65.5%. Also, in series [13], the result was inactive. The figures for the AUC(0-t) in series [14] and in series [15] were 656 µg·h/mL and 71.4 µg·h/mL, respectively. In series [17], this compound displayed an MRT of 17.9 h. Besides, the Tmax in series [18] is 3 h.
